Measured values as given in PubChem BioAssay.
Values without a mark were called inactive. Results filed as inconclusive are left out. Active and inactive are the calls of the source.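 Rule for the calls, unless noted: active = viability increase at or above a cutoff of the median across tested compounds plus 3 SD (cut at about 8.5% in these data, passing the limit was not always enough); inconclusive = some gains above the cutoff, reason not given; inactive = the rest.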

How the values were obtained:
[1] = OD615 S. cerevisiae growth inhibition, permissive medium, pilot counter-assay, permissive growth control for S. cerevisiae lifespan shortening project (AID 705;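 active = growth inhibition above 25% in both replicates, a cutoff set 3 SD above the mean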); details: OD615, 24 h, at 10 µM, hits give high values
Outline: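 System – S. cerevisiae with engineered DeaD lifespan system · Buffer or medium – SC raffinose/galactose permissive medium · Schedule – cells pre-grown 4 h, then 24 h compound exposure, 30 °C humidified · Technique – culture turbidity as optical density at 615 nm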

[2] = Restrictive medium S. cerevisiae growth inhibition, OD615, pilot screen of yeast lifespan reduction project, restrictive growth control (AID 706;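 active = growth inhibition above a set limit, 3 SD over mean compound inhibition, in both replicates, cut at about 43% in these data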;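 note: modified DeaD lifespan yeast strain shifted to restrictive glucose medium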); details: OD615, 48 h, at 10 µM, hits give high values
Outline: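 Material: engineered S. cerevisiae DeaD strain / Medium: glucose-based CSMM-D restrictive medium / Compound: single dose of 10 µM compound final, 0.25% DMSO / Timing: 4 h pre-incubation, 48 h exposure at 30 °C / Technique: OD615 absorbance reading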

[3] = viability gain of MRP-1-high H69AR cells under doxorubicin, pilot screen, MRP-1 activator project, CellTiter-Glo, duplicate (AID 807); details: H69AR viability with doxorubicin, CellTiter-Glo luminescence; at 10 µM; hits give high values;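 note: compound pretreatment 18-22 h then 72 h combined with doxorubicin; 0% = doxorubicin alone and 100% = vehicle without doxorubicin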
[4] = growth suppression of beta-catenin knockout HCT116, pilot screen, human colon tumor cells (AID 823;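 active = cell viability at or below a set limit in both duplicate runs, the limit being the all-compound median minus 4 SD, cut at about 23% in these data, passing the limit was not always enough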;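 note: 0% = wells killed by 20 µM Hyamine and 100% = untreated DMSO cell wells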); details: CellTiter-Glo, 60 h, at 10 µM, hits give low values
[5] = growth suppression of PTEN-deleted HCT116, pilot screen, cell-based, HCT116 clonal line, CellTiter-Glo (AID 824;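 active = viability at or below 27.92% in each of two runs, the all-compound median minus 4 SD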;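 note: 0% = 20 µM Hyamine control and 100% = vehicle cell control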); details: 60 h, at 10 µM, hits give low values
[6] = inhibitors of the yeast RAM network, pilot screen, dse1pr::URA3 reporter, 5-FOA selection (AID 869;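 active = inhibition over a set limit, the all-compound mean plus 3 SD, in both replicate runs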;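 note: 0% = DMSO wells with no growth and 100% = 10 µM 1-NA-PP1 with full growth; RAM network block rescues cells from 5-FOA so hits raise OD615 growth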); details: S. cerevisiae dse1pr::URA3 5-FOA growth, OD615, 2 d; at 10 µM; hits give high values; strain carries analog-sensitive mutant Cbk1 kinase
[7] = RAM signaling pathway blockade in yeast – S. cerevisiae, Pdr1DBD-CYC8 efflux-inhibited sensitized strain, primary screen (AID 1298;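 active = RAM network inhibition above 8.4% in each of two replicates, 3 SD over the compound average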;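 note: 0% = DMSO untreated cells without growth and 100% = 10 µM 1-NA-PP1 full growth; higher means more yeast growth rescued from 5-FOA killing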); details: S. cerevisiae cbk1-as DSE1-URA3 strain, 5-FOA growth OD615, 2 d; at 50 µM; hits give high values

Row | Compound | growth inhibition [1] [%] | growth inhibition [2] [%] | viability increase [3] [%] | viability [4] | viability [5] | inhibition [6] [%] | RAM network inhibition [7] [%]
1 | CC(C)(C)SCCNS(=O)(=O)c1ccccc1 | -8.9 | 6.57 | -0.28 | 99.8% | 93.4% | 2.52 | 3.01
2 | CCN(CCNC(=O)C1CCCN(S(=O)(=O)c2cnc[nH]2)C1)c1ccccc1 (stereo unspecified) | -0.145 | -6.85 | -0.77 | 106% | 101% | 0.775 | 3.46
3 | CC(=O)N1CCc2cc(C(=O)CN3CCN(c4cccc(Cl)c4)CC3)ccc21 | -11 | -7.26 | 0.32 | 69.3% | 76.8% | 1.65 | 3.12
4 | Cc1cc(C)c(C#N)c(Nc2ccc3c(c2)OCCO3)n1 | 0.055 | -10.2 | -1.17 | 97.6% | 93.9% | 0.915 | 0.66
5 | CC(C)Sc1nc(SCC(=O)NCc2ccco2)c2c3c(sc2n1)COC(C)(C)C3 | -10.2 | -10.9 | -3.75 | 83.2% | 86.2% | 0.615 | 11.6
6 | Cc1ccc2c(CC(=O)Nc3nc(C)cs3)coc2c1 | -5.02 | 0.02 | 0.52 | 76.5% | 80.4% | 1.38 | 0.88
7 | Cn1c(=O)c2c(nc(NCCc3ccccc3)n2Cc2ccc(F)cc2)n(C)c1=O | -4.81 | -8.86 | 1.3 | 69.8% | 55.3% | 1.03 | 5.94
8 | CC1(C)CC(=O)C2=C(C1)N(c1ccc(F)cc1)C(=O)CC2c1cccnc1 (stereo unspecified) | 0.065 | -2 | -2.17 | 95.9% | 100% | 2.41 | 5.94
9 | Nc1cc(-c2cccc(F)c2)nn1S(=O)(=O)c1cccc2nsnc12 | -5.94 | -7.52 | -2.16 | 68.5% | 65.7% | 2.71 | 0.98
10 | COc1ccc(C)c2sc(=NC(=O)C(C)C)n(C)c12 | -6.53 | 2.31 | -3.89 | 90% | 92.4% | 3.1 | 6.3
11 | CC1CCCCN1Cc1nc2c(c(=O)n(C)c(=O)n2C)n1Cc1cccc2ccccc12 (stereo unspecified) | -4.17 | -4.83 | -0.2 | 94.2% | 89% | 1.91 | 2.8
12 | O=C1CCCc2c1[nH]c1c(Br)cccc21 | 5.96 | -1.3 | 0.96 | 108% | 105% | 0.425 | 3.4
13 | COc1ccc(C2c3c(oc4ccccc4c3=O)C(=O)N2c2ccccn2)cc1 (stereo unspecified) | -12.9 | -7.65 | -0.92 | 90.9% | 91% | 3.71 | 4.85
14 | CC(C)N(CCCNC(=O)CC1Oc2ccccc2NC1=O)Cc1ccccc1 (stereo unspecified) | 2.46 | 10.3 | -1.49 | 89.3% | 97.7% | 0.47 | 3.18
15 | Cc1ccc(S(=O)(=O)N2CCCC2C(=O)Nc2nc3ccccc3s2)cc1 (stereo unspecified) | -4.55 | -5.41 | -3.97 | 79.7% | 80.7% | 2.12 | 4.05
16 | Brc1cccc(-c2nc(-c3ccncc3)no2)c1 | -7.69 | 7.9 | -3.4 | 90.4% | 80% | -0.445 | 3.3
17 | NC(=O)COc1ccc(=O)n(-c2ccccc2)n1 | 2.42 | 4.29 | 0.84 | 107% | 105% | 1.23 | 1.14

Row | Compound | growth inhibition [1] [%] | growth inhibition [2] [%] | viability increase [3] [%] | viability [4] | viability [5] | inhibition [6] [%] | RAM network inhibition [7] [%]
18 | O=C(O)c1ccc(F)c(S(=O)(=O)Nc2ccccc2)c1 | -3.28 | -2.19 | 1.08 | 96.2% | 101% | -0.93 | -0.06
19 | O=C1c2cccc3cccc(c23)C(=O)N1c1nccs1 | -1.67 | 0 | 0.23 | 104% | 106% | 1.98 | 6.64
20 | C=CCNC(=O)C1CC(=O)N(c2ccc(C)cc2)C1 (stereo unspecified) | -10.6 | -4.72 | -3.08 | 93.9% | 86.1% | 0.995 | 4.77
21 | CCCCNC(=O)CS(=O)Cc1nc(-c2cccc(C)c2)oc1C (stereo unspecified) | -13.2 | -6.67 | -2.67 | 96.2% | 98.1% | 1.14 | 0.26
22 | Cn1c(=O)oc2cc(S(=O)(=O)N3CCCc4ccccc43)ccc21 | -5.55 | -1.98 | -5.94 | 18.1% (active) | 23.5% (active) | 1.96 | 3.9
23 | Cc1nc2sc(C(c3ccco3)N3CCN(c4ccccc4)CC3)c(O)n2n1 (stereo unspecified) | -2.19 | -0.705 | 3.13 | 97.3% | 101% | 1.73 | 3
24 | CCOC(=O)C1CCN(S(=O)(=O)c2ccc3[nH]c(=O)oc3c2)CC1 | -10 | -5.23 | -1.5 | 97.8% | 91.1% | 0.515 | 2.82
25 | CCCCOC(=O)Nc1ccc(N2CCOCC2)cc1 | -0.54 | 2.39 | -0.38 | 98.2% | 102% | 1.28 | 4.87
26 | CN(C)c1ccc(NC(=O)Cn2c(=O)n(Cc3ccccc3)c(=O)c3ccccc32)cc1 | -0.65 | 1.48 | 3 | 83.2% | 88.3% | 0.52 | 8.96
27 | O=C(NCCc1cn2ccsc2n1)c1cccs1 | -14.1 | -12.4 | -1.75 | 105% | 102% | 1.29 | 3.51
28 | CN1CCCc2cc3c(C(F)(F)F)cc(=O)oc3nc21 | -5.06 | 5.85 | -1.33 | 94.2% | 102% | 1.14 | 1.82
29 | OC(COc1ccc2ccccc2c1)CN1CCN(c2ccc(F)cc2)CC1 (stereo unspecified) | 3.06 | -5.26 | -4.36 | 81.7% | 84.4% | 1.09 | 1.23
30 | CCCCNC(=O)Nc1cc(C(=O)OC)ccc1C | -6.38 | -14.2 | 0.11 | 85.2% | 91.4% | 1.55 | 7.5
31 | Cc1cc(C)n(-c2nnc(C)n2/N=C/c2cc(Br)ccc2OCc2ccccc2)n1 | -10.3 | 13.9 | -7.71 | 12.4% (active) | 8.96% (active) | 0.37 | -1.07
32 | COc1cccc(C2NC(CCSC)(C(=O)O)C3C(=O)N(C(C)C)C(=O)C23)c1O (stereo unspecified) | -1.2 | 8 | 0.13 | 95% | 97.2% | 1.93 | -1.51
33 | CCC(C)(c1ccc(C(=O)OC)s1)c1ccc(C(=O)OC)s1 | -5.53 | -2.49 | 1.15 | 73.3% | 76.8% | 0.63 | 1.02
